Experimental data from ChEMBL document CHEMBL4190330, “Discovery of Potent and Selective A2A Antagonists with Efficacy in Animal Models of Parkinson's Disease and Depression” (ACS Med Chem Lett, 2017).
≈ marks a conversion by molar mass, not a printed value.

Columns and labels:
[1] = target: Adenosine receptor A2a (Rattus norvegicus, UniProt P30543); assay: Antagonist activity at rat A2A receptor assessed as reduction in CGS-21680-induced cAMP level pretreated for 15 mins followed by CGS-21680 addition measured after 30 mins by HTRF assay; format: functional
Chain of Adenosine receptor A2a (Rattus norvegicus, UniProt P30543) (P30543 whole entry): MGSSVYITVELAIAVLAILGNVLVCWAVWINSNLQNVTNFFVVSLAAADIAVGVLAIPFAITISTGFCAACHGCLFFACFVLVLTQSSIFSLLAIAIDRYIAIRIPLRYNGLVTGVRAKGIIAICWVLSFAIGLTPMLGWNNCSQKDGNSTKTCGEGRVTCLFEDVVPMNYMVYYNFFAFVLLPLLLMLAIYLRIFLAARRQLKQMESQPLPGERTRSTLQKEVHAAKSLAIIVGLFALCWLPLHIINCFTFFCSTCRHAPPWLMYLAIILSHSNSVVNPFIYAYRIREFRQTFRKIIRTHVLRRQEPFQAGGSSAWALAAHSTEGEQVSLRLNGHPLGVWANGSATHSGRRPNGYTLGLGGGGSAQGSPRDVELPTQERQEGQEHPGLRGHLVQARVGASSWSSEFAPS
Method in brief: (§1)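 HTRF-based cAMP functional assay; each compound tested at 12 concentrations, every point in triplicate; Ki given as mean of two independent experiments (n=2).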

[2] = Solubility of the compound at pH 4; format: physicochemical; conditions: buffer
[3] = target: Cytochrome P450 2C19 (Homo sapiens, UniProt P33261); assay: Inhibition of CYP2C19 (unknown origin); format: ADME
Chain of Cytochrome P450 2C19 (P33261 whole entry): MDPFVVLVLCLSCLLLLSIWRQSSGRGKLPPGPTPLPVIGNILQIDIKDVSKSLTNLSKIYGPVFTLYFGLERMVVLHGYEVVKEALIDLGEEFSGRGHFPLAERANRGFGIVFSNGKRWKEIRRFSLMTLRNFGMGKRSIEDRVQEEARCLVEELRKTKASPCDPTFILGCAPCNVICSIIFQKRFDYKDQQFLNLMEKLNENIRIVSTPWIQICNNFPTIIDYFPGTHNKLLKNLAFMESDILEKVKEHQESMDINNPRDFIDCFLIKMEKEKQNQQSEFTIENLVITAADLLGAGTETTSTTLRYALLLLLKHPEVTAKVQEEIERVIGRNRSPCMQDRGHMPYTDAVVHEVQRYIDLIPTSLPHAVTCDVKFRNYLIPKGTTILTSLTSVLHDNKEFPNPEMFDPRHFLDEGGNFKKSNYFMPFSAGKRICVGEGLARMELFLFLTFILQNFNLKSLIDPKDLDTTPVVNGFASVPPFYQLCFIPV

[4] = test system: Rattus norvegicus; assay: Anti-parkinson's activity in po dosed 6-OHDA-lesioned Wistar rat assessed as increase in L-DOPA induced contralateral rotations measured up to 2 hrs; format: functional
Method in brief: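 6-OHDA-lesioned rats given oral test doses; L-DOPA 4 mg/kg ip; contralateral rotations recorded up to 2 h, dosing 60 min prior; mean ± SEM, n=6-7; compared with L-DOPA-alone group.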

[5] = Permeability across apical to basolateral side in human Caco2 cells; format: ADME, cell-based; conditions: caco-2
[6] = target: Cytochrome P450 2D6 (Homo sapiens, UniProt P10635); assay: Inhibition of CYP2D6 (unknown origin); format: ADME
Chain of Cytochrome P450 2D6 (P10635 whole entry): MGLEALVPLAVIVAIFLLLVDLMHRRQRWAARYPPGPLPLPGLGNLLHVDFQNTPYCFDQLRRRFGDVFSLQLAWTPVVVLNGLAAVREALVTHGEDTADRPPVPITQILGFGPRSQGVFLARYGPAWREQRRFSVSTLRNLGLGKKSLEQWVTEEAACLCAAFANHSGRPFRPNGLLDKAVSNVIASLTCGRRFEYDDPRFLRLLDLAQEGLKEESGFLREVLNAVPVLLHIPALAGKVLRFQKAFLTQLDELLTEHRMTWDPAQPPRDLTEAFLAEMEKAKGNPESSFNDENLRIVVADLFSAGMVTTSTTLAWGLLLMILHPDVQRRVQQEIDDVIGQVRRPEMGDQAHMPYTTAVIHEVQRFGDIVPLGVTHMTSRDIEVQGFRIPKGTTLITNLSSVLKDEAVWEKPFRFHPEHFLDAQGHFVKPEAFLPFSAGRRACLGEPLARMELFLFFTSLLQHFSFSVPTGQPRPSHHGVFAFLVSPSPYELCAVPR

[7] = Systemic clearance in Wistar rat at 3 mg/kg, iv by LC-MS/MS analysis; format: ADME, organism-based; conditions: in vivo
Method in brief: (§2)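 Male Wistar rats, n = 4; iv dose 3 mg/kg in 10% NMP, 10% Cremophor EL, acetate buffer pH 4.2 q.s.; values are means.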

[8] = test system: Mus musculus; assay: Antidepressant-like activity in po dosed mouse assessed as reduction in immobility time treated 1 hr prior to testing measured for 6 mins by tail suspension test
[9] = target: T1, Adenosine receptor A2b (Homo sapiens, UniProt P29275); assay: Displacement of [3H]-MRS-1754 from human A2B receptor expressed in HEK293 cell membranes after 90 mins radioligand binding assay
T1 sequence (P29275 whole entry): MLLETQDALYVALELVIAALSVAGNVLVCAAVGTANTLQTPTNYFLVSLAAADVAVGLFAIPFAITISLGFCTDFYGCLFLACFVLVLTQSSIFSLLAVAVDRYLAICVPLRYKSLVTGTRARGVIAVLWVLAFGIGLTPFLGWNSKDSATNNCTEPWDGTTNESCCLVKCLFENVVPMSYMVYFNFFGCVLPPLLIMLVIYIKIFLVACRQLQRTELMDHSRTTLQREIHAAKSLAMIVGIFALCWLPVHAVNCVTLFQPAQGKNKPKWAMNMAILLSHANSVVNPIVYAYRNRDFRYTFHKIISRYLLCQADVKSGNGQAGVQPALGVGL
Method in brief: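 Membranes from HEK-293 cells overexpressing the relevant human adenosine receptor subtype; all points in triplicate; Ki derived from 8-concentration IC50 curves.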

[10] = target: Adenosine receptor A2a (Homo sapiens, UniProt P29274); assay: Antagonist activity at human A2A receptor expressed in HEK293 cell membranes assessed as reduction in CGS-21680-induced cAMP level pretreated for 15 mins followed by CGS-21680 addition measured after 30 mins by HTRF assay; format: functional, cell-based; method in brief: as §1
Chain of Adenosine receptor A2a (Homo sapiens, UniProt P29274) (P29274 whole entry): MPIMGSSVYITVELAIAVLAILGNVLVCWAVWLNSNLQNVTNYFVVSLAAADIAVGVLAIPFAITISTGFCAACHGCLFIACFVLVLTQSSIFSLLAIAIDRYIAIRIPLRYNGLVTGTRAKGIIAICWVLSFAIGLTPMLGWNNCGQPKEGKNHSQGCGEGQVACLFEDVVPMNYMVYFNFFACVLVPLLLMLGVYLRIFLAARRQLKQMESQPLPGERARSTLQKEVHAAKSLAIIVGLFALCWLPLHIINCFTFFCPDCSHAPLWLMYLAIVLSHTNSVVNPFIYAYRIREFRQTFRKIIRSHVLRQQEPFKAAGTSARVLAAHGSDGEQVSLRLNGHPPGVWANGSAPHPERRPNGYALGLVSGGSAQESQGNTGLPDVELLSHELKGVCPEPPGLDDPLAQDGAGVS

[11] = target: T2, hERG (Homo sapiens, UniProt Q12809); assay: Inhibition of human ERG at 3 uM relative to control
T2 sequence (Q12809 whole entry): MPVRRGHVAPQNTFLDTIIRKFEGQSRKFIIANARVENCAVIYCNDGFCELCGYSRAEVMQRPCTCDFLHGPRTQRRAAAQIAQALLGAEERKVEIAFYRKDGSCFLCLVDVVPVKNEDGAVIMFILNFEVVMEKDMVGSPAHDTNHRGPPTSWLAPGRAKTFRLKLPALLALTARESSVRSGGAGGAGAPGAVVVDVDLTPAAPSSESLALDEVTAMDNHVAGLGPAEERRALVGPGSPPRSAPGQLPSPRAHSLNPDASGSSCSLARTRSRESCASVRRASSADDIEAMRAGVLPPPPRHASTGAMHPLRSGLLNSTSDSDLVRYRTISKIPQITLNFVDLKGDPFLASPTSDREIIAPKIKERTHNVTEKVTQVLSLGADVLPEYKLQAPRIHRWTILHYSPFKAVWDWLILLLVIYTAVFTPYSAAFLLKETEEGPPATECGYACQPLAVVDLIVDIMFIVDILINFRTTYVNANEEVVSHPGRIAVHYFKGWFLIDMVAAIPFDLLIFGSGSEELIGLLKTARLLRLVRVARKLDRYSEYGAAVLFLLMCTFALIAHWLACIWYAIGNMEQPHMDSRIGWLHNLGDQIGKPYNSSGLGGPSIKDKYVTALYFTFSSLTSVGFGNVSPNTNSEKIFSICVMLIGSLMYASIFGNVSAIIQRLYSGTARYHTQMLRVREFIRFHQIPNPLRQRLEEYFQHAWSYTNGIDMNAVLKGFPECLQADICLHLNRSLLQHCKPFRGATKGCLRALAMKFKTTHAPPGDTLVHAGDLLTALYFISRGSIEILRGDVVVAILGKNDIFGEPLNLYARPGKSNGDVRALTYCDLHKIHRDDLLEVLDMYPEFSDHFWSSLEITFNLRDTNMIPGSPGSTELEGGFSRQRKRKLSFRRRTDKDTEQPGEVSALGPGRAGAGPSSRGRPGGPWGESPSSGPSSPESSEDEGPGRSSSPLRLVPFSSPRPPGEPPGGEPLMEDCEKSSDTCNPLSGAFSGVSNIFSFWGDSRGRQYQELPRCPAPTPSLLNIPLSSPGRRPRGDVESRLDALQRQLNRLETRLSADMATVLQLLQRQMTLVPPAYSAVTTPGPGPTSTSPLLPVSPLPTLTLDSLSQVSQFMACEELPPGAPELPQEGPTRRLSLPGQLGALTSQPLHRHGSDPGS

[12] = Protein binding in mouse plasma; format: ADME, cell-free; conditions: read-out: PPB (converted)
[13] = Tmax in Wistar rat at 10 mg/kg, po administered via gavage by LC-MS/MS analysis; format: ADME, organism-based; conditions: in vivo
Method in brief: (§3)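 Male Wistar rats, n = 4; oral dose 10 mg/kg as suspension in 1% Tween 80 with 0.5% w/v NaCMC; values are means.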

[14] = Permeability across basolateral to apical side in human Caco2 cells; format: ADME, cell-based; conditions: caco-2
[15] = organism: Homo sapiens; assay: Selectivity ratio of Ki for displacement of [3H]-DPCPX from human A1 receptor expressed in HEK293 cell membranes to Ki for displacement of [3H]ZM241385 from human A2A receptor expressed in HEK293 cell membranes
Method in brief: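 Radioligand binding used membranes from HEK-293 cells overexpressing each human adenosine receptor isoform. Points were run in triplicate, and 8-concentration IC50 curves were plotted to give Ki. The selectivity value is the Ki at the off-target isoform divided by the Ki at hA2A.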

[16] = target: T3, Adenosine receptor A2b (Homo sapiens) (UniProt P29275); assay: Antagonist activity at human A2B receptor expressed in HEK293 cell membranes assessed as inhibition of NECA-induced cAMP level at 10 uM pretreated for 15 mins followed by NECA addition measured after 15 mins by HTRF assay; format: functional, cell-based
T3 sequence (whole entry): T1 sequence (P29275 whole entry)
Method in brief: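 HTRF cAMP functional assay on the human receptor isoform, run in triplicate at 12 concentrations with a top concentration of 10 µM, in two independent experiments. Inhibition at 10 µM is recorded where no Ki could be derived.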

[17] = Terminal half-life in Wistar rat at 3 mg/kg, iv by LC-MS/MS analysis; format: ADME, organism-based; conditions: in vivo, read-out: beta t1/2 (converted); method in brief: as §2
[18] = target: T4, Nuclear receptor subfamily 1 group I member 2 (Homo sapiens, UniProt O75469); assay: Transactivation of recombinant human PXR expressed in HepG2 cells after 42 hrs by dual luciferase reporter gene assay; format: ADME, cell-based
T4 sequence (O75469 whole entry): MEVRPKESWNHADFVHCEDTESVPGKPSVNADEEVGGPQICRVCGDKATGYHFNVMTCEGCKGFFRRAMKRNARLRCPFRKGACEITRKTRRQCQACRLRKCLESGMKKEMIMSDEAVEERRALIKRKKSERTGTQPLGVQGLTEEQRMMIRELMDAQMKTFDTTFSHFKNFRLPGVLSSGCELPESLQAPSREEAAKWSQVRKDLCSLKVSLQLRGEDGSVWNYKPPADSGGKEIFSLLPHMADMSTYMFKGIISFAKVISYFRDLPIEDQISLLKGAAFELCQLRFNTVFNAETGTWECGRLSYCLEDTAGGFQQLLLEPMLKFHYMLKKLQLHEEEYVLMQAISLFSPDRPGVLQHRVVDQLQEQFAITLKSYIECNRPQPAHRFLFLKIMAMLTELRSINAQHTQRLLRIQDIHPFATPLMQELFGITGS

[19] = Cmax in Wistar rat at 10 mg/kg, po administered via gavage by LC-MS/MS analysis; format: ADME, organism-based; design: dose 10 mg/kg, route oral; conditions: in vivo; method in brief: as §3
[20] = test system: Rattus norvegicus; assay: Toxicity in 6-OHDA-lesioned Wistar rat model of parkinson's disease assessed as induction of dyskinesia at 0.3 to 3 mg/kg, po administered twice daily for 21 days; format: organism-based; conditions: in vivo, 504 h
Method in brief: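 6-OHDA-lesioned rats given oral test compound (0.3-3 mg/kg) with L-DOPA, repeated daily; abnormal involuntary movements scored; mean ± SEM, n=6-7.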

[21] = Oral bioavailability in Wistar rat at 10 mg/kg administered via gavage by LC-MS/MS analysis; format: ADME, organism-based; conditions: in vivo; method in brief: as §3
[22] = Protein binding in dog plasma; format: ADME, cell-free, Canis lupus familiaris; conditions: read-out: PPB (converted)
[23] = target: Cytochrome P450 2C9 (Homo sapiens, UniProt P11712); assay: Inhibition of CYP2C9 (unknown origin); format: ADME
Chain of Cytochrome P450 2C9 (P11712 whole entry): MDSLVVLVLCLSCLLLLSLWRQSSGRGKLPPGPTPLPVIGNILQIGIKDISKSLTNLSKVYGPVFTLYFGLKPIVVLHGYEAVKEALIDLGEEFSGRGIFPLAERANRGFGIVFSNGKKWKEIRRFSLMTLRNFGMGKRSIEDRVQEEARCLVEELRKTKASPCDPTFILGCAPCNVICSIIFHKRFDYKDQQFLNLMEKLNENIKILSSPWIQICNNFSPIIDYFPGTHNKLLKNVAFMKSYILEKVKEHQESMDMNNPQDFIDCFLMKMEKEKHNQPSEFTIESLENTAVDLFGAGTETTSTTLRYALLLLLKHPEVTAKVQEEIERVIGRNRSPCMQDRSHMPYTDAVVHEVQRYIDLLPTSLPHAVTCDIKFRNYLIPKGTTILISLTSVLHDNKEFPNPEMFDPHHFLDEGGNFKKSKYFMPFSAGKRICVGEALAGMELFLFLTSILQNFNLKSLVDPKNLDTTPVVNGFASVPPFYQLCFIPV

[24] = target: T2, hERG; assay: Inhibition of human ERG at 10 uM relative to control

`COCCOc1ccc(N2CCN(CCn3c(=O)n(C)c4c3nc(N)n3nc(-c5nccs5)nc43)CC2)cc1F` gave a Ki [1] of 0.00044 to 0.0044 µM, a solubility [2] of 486 µM (≈ 276 µg/mL) and an IC50 [3] of over 10 µM. The Activity [4] was “Dose-dependent effect”, the ED50 [4] was 1.2 mg/kg and the permeability [5] was “Permeable”. It also gave an IC50 [6] of over 10 µM, a clearance [7] of 45 mL/min/kg and an ED50 [8] of 0.7 mg/kg. It also gave a Ki [9] of 5 µM, a Ki [10] of 0.0004 µM and an inhibition at 3 µM [11] of 28%. For the same compound, the fraction unbound [12] was 0.49, the Tmax [13] was 48 min and the permeability [14] was “Permeable”. It also gave a Ratio Ki [15] of over 1100, an inhibition [16] of under 50% and a half-life [17] of 60 min. For the same compound, the EC50 [18] was over 60 µM, the Cmax [19] was 600 nM and the Activity [20] was “Non-Toxic”. For the same compound, the bioavailability [21] was 32%, the fraction unbound [22] was 0.22 and the IC50 [23] was over 10 µM. It also gave an inhibition at 10 µM [24] of 38%.
